In article PMC3698760 (Journal of the American Heart Association: Cardiovascular …, 2013):

Assays:
ABCA1 = ABCA1 (Homo sapiens, UniProt O95477); assay: Probucol-inhibitable, ABCA1-specific cholesterol efflux in A172 cells; format: cell-based; conditions: probucol 10 μmol/L
Method in brief: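 A172 glioblastoma cells, labelled with ³H-cholesterol, were held in serum-free 0.2% BSA medium with 5 μmol/L T0901317 and 5 μmol/L 9-cis-retinoic acid. Cells were exposed for 4 h to 20 μg/mL acceptor, with or without 10 μmol/L probucol. ABCA1-dependent efflux was taken as the probucol-inhibitable fraction.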

Circular dichroism = format: physicochemical; conditions: CD spectra in water, 200 to 260 nm
Method in brief: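 Spectra of peptides and human apoA-I (17.8 to 178 μmol/L) recorded at 25°C in a thermostatted quartz cell with 0.1 mm path length, scanning 200–260 nm. Results expressed as mean residue ellipticity (deg cm² dmol⁻¹).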

[1] = system: apoE−/− mice fed a high‐fat diet; assay: Aortic atherosclerotic lesion formation, 16-week treatment; format: in vivo; conditions: scrambled FAMP i.p. 3 times per week, 16 weeks; Oil Red O; mean±SD
Method in brief: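 Male apoE−/− mice, bought at six weeks, fed a high-fat diet (0.5% cholesterol, 10% fat) and dosed i.p. 3 times per week for 16 weeks: test peptide at 10 or 50 mg/kg per day, or scrambled peptide. Whole aortas were then stained with Oil Red O. Lesion area was scored by image analysis as percentage of aorta from ascending aorta to abdominal bifurcation.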

apoE‐deficient mice [2] = assay: Plasma lipoprotein profiles analyzed by HPLC, 16-week treatment; format: in vivo; conditions: scrambled peptides i.p. 16 weeks, n=7, mean±SD
Method in brief: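 Plasma from apoE−/− mice after 16-week i.p. dosing (3 times weekly) was separated by HPLC into 20 particle-size subfractions. Each subfraction was assayed enzymatically for total cholesterol, free cholesterol, triglycerides and phospholipids; mean±SD.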

apoE‐deficient mice [3] = assay: Plasma lipid profiles by enzymatic assay, 16-week treatment; format: in vivo; conditions: scrambled peptides i.p. 16 weeks, n=7; high-fat-fed apoE-deficient mice; mean±SD
Method in brief: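 Overnight-fasting plasma taken after 16 weeks from 19 of 23 high-fat-fed apoE−/− mice. Dosing was i.p. 3 times weekly with scrambled peptide or test peptide at 10 or 50 mg/kg per day. Total cholesterol, triglyceride and HDL cholesterol were measured by enzymatic assay; mean±SD.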

A172 human glioblastoma = assay: Cellular cholesterol efflux in A172 human cells; format: cell-based; conditions: 4 hours
Method in brief: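 A172 human glioblastoma cells were grown in DMEM with 10% FBS and antibiotics, then labelled with ³H‑cholesterol. Efflux ran in serum‑free medium with 0.2% BSA, 5 μmol/L T0901317 and 5 μmol/L 9‑cis‑retinoic acid, with or without 10 μmol/L probucol. Acceptor was human apoA‑I or test peptide at 20 μg/mL, or a molar dose series, for 4 h. n=4–5; mean±SD.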

[4] = system: monocyte‐derived macrophages from an ABCA1‐deficient Tangier disease patient; format: cell-based, human; conditions: 20 μg/mL, 4 hours, n=4
Method in brief: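 Peripheral blood monocyte‑derived macrophages came from a healthy volunteer and a Tangier disease patient, with ethics approval and written consent. Cells were isolated by Lymphoprep density separation and labelled with ³H‑cholesterol. Efflux was run in serum‑free 0.2% BSA medium with or without 20 μg/mL human apoA‑I or test peptide for 4 h. n=4; mean±SD.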

Chain of ABCA1 (O95477 whole entry): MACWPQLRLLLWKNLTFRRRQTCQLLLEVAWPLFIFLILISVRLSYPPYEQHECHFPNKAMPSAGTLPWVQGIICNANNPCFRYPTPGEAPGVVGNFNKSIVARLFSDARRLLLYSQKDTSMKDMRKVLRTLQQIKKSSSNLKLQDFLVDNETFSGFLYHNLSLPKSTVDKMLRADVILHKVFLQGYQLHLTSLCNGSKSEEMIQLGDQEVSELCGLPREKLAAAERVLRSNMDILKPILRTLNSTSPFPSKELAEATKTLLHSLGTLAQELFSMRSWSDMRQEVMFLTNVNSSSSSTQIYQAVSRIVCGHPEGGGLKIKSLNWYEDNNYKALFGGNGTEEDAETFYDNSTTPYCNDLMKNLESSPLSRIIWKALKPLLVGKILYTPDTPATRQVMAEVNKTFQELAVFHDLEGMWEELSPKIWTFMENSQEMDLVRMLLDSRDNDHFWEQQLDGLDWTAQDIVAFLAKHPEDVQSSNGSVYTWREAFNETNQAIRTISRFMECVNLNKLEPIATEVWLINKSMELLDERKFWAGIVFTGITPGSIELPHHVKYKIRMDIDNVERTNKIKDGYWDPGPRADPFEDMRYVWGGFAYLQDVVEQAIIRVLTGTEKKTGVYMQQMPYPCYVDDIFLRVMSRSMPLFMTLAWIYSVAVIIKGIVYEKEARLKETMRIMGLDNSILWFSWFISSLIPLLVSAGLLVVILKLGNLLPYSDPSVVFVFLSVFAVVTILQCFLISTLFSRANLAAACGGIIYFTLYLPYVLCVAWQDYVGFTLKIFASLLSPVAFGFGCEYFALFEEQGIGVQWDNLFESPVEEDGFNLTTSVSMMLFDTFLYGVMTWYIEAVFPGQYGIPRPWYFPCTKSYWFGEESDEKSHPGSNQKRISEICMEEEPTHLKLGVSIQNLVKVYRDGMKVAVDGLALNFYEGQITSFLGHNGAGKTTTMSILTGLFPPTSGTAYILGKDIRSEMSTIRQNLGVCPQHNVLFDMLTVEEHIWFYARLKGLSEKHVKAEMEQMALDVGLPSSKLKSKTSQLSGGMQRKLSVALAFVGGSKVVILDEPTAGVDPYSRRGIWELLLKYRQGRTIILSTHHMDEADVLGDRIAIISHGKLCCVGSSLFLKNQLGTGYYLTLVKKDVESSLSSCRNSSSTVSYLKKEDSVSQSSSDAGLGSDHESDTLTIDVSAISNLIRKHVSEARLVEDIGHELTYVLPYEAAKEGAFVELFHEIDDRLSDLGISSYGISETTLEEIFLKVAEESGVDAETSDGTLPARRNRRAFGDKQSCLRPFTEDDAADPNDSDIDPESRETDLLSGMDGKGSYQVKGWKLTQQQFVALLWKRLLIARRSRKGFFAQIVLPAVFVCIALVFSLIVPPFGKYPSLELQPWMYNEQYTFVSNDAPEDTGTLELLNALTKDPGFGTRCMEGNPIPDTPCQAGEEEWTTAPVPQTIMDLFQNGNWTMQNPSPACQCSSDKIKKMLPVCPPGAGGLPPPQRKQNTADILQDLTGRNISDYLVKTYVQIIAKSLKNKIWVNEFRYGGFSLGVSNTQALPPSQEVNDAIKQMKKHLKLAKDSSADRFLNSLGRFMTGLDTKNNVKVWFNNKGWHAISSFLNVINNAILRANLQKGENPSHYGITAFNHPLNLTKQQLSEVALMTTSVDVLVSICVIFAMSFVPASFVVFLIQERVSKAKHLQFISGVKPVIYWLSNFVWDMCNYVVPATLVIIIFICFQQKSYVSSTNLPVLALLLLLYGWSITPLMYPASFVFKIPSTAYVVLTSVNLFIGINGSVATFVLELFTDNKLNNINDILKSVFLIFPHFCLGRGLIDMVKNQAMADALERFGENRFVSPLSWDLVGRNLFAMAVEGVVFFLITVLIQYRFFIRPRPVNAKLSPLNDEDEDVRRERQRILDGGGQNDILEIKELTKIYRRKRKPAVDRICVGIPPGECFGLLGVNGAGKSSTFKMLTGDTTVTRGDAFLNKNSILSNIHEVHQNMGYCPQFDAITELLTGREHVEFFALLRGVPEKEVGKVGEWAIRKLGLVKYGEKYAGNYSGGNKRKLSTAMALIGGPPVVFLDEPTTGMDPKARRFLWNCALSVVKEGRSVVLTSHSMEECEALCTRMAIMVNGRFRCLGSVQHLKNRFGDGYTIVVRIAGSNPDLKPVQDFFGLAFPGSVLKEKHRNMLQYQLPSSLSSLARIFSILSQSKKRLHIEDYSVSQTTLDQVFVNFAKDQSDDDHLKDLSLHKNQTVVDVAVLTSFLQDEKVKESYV

Substance: Ac-DWFKAFYDKVAEKFKEAF-NH2 [L‐4F, reference compound]
- percentage of probucol‐inhibitable, ABCA1‐specific cholesterol efflux (ABCA1): much more unspecific cholesterol efflux compared with FAMP5

Substance: H-ALEHLFTLSEKALKALEDLLKKLL-OH [FAMP2]
- α‐helical conformation (CD spectra) (Circular dichroism): formed strong α‐helical conformations

Substance: H-ATEFLHLLLLKLLKKKEDELLAYA-OH [Scrambled FAMP, reference compound]
- relative surface area of aortic plaque lesions [1]: 31.3±8.9%
- Cholesterol, CM (>80 nm) (apoE‐deficient mice [2]): 106.2 ± 47.8 mg/dL
- Cholesterol, HDL (8 to 16 nm) (apoE‐deficient mice [2]): 23.0 ± 4.5 mg/dL
- Cholesterol, HDL Subfractions Intermediate Particles (apoE‐deficient mice [2]): 12.0 ± 3.4 mg/dL
- Cholesterol, HDL Subfractions Large Particles (apoE‐deficient mice [2]): 7.2 ± 1.5 mg/dL
- Cholesterol, HDL Subfractions Small Particles (apoE‐deficient mice [2]): 3.8 ± 0.5 mg/dL
- Cholesterol, LDL (16 to 30 nm) (apoE‐deficient mice [2]): 165.3 ± 25.4 mg/dL
- Cholesterol, VLDL (30 to 80 nm) (apoE‐deficient mice [2]): 423.7 ± 96.1 mg/dL
- Free cholesterol, CM (>80 nm) (apoE‐deficient mice [2]): 44.9 ± 20.5 mg/dL
- Free cholesterol, HDL (8 to 16 nm) (apoE‐deficient mice [2]): 12.5 ± 1.4 mg/dL
- Free cholesterol, HDL Subfractions Intermediate Particles (apoE‐deficient mice [2]): 5.1 ± 0.5 mg/dL
- Free cholesterol, HDL Subfractions Large Particles (apoE‐deficient mice [2]): 5.7 ± 1.1 mg/dL
- Free cholesterol, HDL Subfractions Small Particles (apoE‐deficient mice [2]): 1.7 ± 0.2 mg/dL
- Free cholesterol, LDL (16 to 30 nm) (apoE‐deficient mice [2]): 80.9 ± 10.1 mg/dL
- Free cholesterol, VLDL (30 to 80 nm) (apoE‐deficient mice [2]): 179.8 ± 35.9 mg/dL
- Phospholipids, CM (>80 nm) (apoE‐deficient mice [2]): 53.0 ± 22.3 mg/dL
- Phospholipids, HDL (8 to 16 nm) (apoE‐deficient mice [2]): 45.5 ± 10.3 mg/dL
- Phospholipids, HDL Subfractions Intermediate Particles (apoE‐deficient mice [2]): 28.1 ± 7.4 mg/dL
- Phospholipids, HDL Subfractions Large Particles (apoE‐deficient mice [2]): 12.4 ± 3.3 mg/dL
- Phospholipids, HDL Subfractions Small Particles (apoE‐deficient mice [2]): 5.0 ± 1.7 mg/dL
- Phospholipids, LDL (16 to 30 nm) (apoE‐deficient mice [2]): 133.6 ± 20.5 mg/dL
- Phospholipids, VLDL (30 to 80 nm) (apoE‐deficient mice [2]): 228.2 ± 40.0 mg/dL
- Triglyceride, CM (>80 nm) (apoE‐deficient mice [2]): 13.9 ± 7.5 mg/dL
- Triglyceride, HDL (8 to 16 nm) (apoE‐deficient mice [2]): 3.3 ± 0.8 mg/dL
- Triglyceride, HDL Subfractions Intermediate Particles (apoE‐deficient mice [2]): 1.5 ± 0.5 mg/dL
- Triglyceride, HDL Subfractions Large Particles (apoE‐deficient mice [2]): 0.6 ± 0.2 mg/dL
- Triglyceride, HDL Subfractions Small Particles (apoE‐deficient mice [2]): 1.1 ± 0.3 mg/dL
- Triglyceride, LDL (16 to 30 nm) (apoE‐deficient mice [2]): 12.3 ± 4.2 mg/dL
- Triglyceride, VLDL (30 to 80 nm) (apoE‐deficient mice [2]): 33.8 ± 7.7 mg/dL
- HDL Cholesterol (apoE‐deficient mice [3]): 12.6 ± 4.8 mg/dL
- Total Cholesterol (apoE‐deficient mice [3]): 1373.9 ± 499.2 mg/dL
- Triglyceride (apoE‐deficient mice [3]): 119.9 ± 21.7 mg/dL

Substance: H-ATEHLSTLSEKAKPALEDLLKKLL-OH [FAMP4]
- α‐helical conformation (CD spectra) (Circular dichroism): but not FAMP4, formed strong α‐helical conformations

Substance: human apoA‐I: Human apoA‐I purchased from Calbiochem, 243–amino acid major HDL protein
- concentration adequate for a saturating effect on cholesterol efflux (A172 human glioblastoma; A172 cells): 20 µg/mL
- effect of ABCA1 inactivation (probucol) on peptide-mediated cholesterol efflux (A172 human glioblastoma; probucol 10 μmol/L, 20 μg/mL): drastically inhibited
- cholesterol efflux in Tangier disease macrophages vs healthy subject [4]: suppressed
